# CAL PDZ FP-1: CAL PDZ (human) peptide binding inhibition; Q9HD26; purified CAL PDZ, TMR-peptide fluorescence polarization, 1 h; inhibition, % at 24.9 µM; 0.92% of 300,000 active; AID 602252;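 active = mean inhibition of at least 30% with at least half of replicates also reaching 30%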
# CAL PDZ FP-2: inhibitors of human CAL PDZ peptide binding | 0.02% of 330,000 active | inhibition, % at 20 µM | purified CAL PDZ, TMR-peptide fluorescence polarization, 1 h | Q9HD26;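 active = highest replicate inhibition of at least 40%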
#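 material = purified tagged CAL PDZ domain construct (CerCALP) | compound dosing = 20 µM, one dose | times = 1 h at RT | measured by = fluorescence polarization from S- and P-plane intensities, G-factor corrected | read-out = inhibition from polarization loss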
# ALR inh: human ALR oxidase inhibition via reduced H2O2. inhibition, % (test concentration not listed). 3.8% of 290,000 active. AID 485317. P55789. purified ALR, DTT oxidation, H2O2 HRP-luminol luminescence;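 active = mean replicate inhibition above about 79%, with every replicate also reaching it, limit read from the data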
# Target sequence (P55789 whole entry, looked up): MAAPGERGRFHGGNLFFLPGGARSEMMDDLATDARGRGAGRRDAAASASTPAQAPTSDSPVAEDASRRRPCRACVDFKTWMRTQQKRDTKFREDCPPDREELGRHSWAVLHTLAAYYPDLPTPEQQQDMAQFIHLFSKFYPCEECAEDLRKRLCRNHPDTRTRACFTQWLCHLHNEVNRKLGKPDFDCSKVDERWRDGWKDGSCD
# Dyrk1A ADPGlo: Dyrk1A (rat) kinase inhibition; Q63470; ADP-Glo luminescence, NFATc1 peptide; inhibition, % at 12.5 µM; 0.43% of 310,000 active; in the data active = inhibition above about 50%
# Rtt109 Vps75: C. albicans Rtt109 histone acetyltransferase inhibition; Q5AAJ8; purified Rtt109/Vps75, ThioGlo CoA-SH fluorescence, 4 h; inhibition, % at 34.9 µM; 0.16% of 330,000 active; AID 540336;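 active = inhibition of at least 50% in every replicate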
# Target sequence (Q5AAJ8 whole entry, looked up): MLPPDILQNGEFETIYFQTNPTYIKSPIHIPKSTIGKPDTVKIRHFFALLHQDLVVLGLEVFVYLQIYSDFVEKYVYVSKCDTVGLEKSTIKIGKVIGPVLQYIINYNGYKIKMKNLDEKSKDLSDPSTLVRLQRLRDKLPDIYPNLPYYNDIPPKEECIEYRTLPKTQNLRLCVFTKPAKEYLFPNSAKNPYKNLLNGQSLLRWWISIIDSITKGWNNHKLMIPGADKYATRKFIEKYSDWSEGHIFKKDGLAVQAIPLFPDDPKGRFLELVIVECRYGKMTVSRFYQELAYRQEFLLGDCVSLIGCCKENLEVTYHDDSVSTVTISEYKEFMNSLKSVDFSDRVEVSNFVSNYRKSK
# Hits are given with their value; i = inactive; nt = no result shown; + = active, no number. Sampled rows, rich in hits. Any-hit rate of the full collection: about 4.3%.
SMILES,CAL PDZ FP-1,CAL PDZ FP-2,ALR inh,Dyrk1A ADPGlo,Rtt109 Vps75
Fc1cccc(/C=N/Nc2ccccn2)c1,i,i,i,i,i
O=C(/C(=N/N=C/c1ccc(O)c(O)c1O)c1ccccc1)c1ccccc1,i,i,98.7,i,78.1
CCCCC1CCC(C(=O)N(CCOC)c2c(N)n(CC(C)C)c(=O)[nH]c2=O)CC1 (stereo not drawn),61.6,i,nt,i,i
CCOc1ccc(OCC)c(S(=O)(=O)n2cnc(C)c2)c1,i,i,i,i,i
COCc1cc(=O)[nH]c(=S)[nH]1,i,i,i,i,i
Cc1[nH]c(C)c(S(=O)(=O)NCc2ccc(N(C)C)cc2)c1C(=O)N1CCCC1,i,i,98.2,i,i
Cc1noc(C)c1CSc1nc2ccccc2[nH]1,i,nt,99,i,i
CC(OC(=O)CC1CCCC1)C(=O)Nc1ccc(Cl)cn1 (stereo not drawn),i,i,i,i,i
Cc1cccc(/C=N/n2c(-c3ccccn3)n[nH]c2=S)c1,nt,nt,95,nt,nt
O=C(CSc1nnc(-c2ccc3c(c2)OCO3)n1-c1ccccc1)c1ccc(Cl)cc1,i,i,i,i,i
Cc1ccnc(NS(=O)(=O)c2ccc(-n3cccn3)cc2)c1,nt,i,i,i,i
O=C(c1ccc(S(=O)(=O)Cc2ccccc2F)c([N+](=O)[O-])c1)N1CCCC1,i,i,i,i,i
CN(Cc1ccccc1)C(=O)c1ccc(NC(=O)Cc2ccc(NC(=O)C3CCCN(C(=O)C4CC4)C3)cc2)cc1 (stereo not drawn),i,i,nt,i,i
COc1cc(CNn2cn[nH]c2=S)cc(Cl)c1OCc1ccc(F)cc1,i,i,97,i,i
c1csc(CSc2nc3ccccc3s2)c1,i,i,93.8,i,i
CCOC(=O)c1c(N)sn(-c2ccccc2C)c1=S,i,i,97,i,i
COc1ccc(C(C)NC(=O)C2CCCC2)cc1OC (stereo not drawn),nt,i,i,i,i
COC(=O)c1ccc(C(=S)N2CCOCC2)cc1,i,i,i,i,i
O=C(c1ccc(S(=O)(=O)N2CCCC2)cc1)N1CCCCCC1,66.9,i,nt,i,i
CC(=O)c1cccc(NC(=O)C2C3C=CC(C3=C(c3ccccc3)c3ccccc3)C2C(=O)O)c1 (stereo not drawn),nt,i,i,i,i
CCCc1c(C(=O)Nc2ccc(OC)cc2)cnn1-c1ccccc1,i,i,i,nt,i
Cc1ccc(NC(=O)c2c(-c3ccccc3)noc2C)nc1,+,i,i,nt,i
O=c1[nH]c(Nc2ccccc2Cl)cc2ccccc12,i,i,i,i,i
CCOc1cc(C(=S)N2CCOCC2)ccc1OS(=O)(=O)c1ccccc1[N+](=O)[O-],i,i,i,i,i
O=C(NCCN1CCCCC1)Nc1cccc(F)c1,i,nt,i,i,i
SMILES,CAL PDZ FP-1,CAL PDZ FP-2,ALR inh,Dyrk1A ADPGlo,Rtt109 Vps75
COC(=O)c1ccccc1NC(=O)CCCn1nc([N+](=O)[O-])c(Br)c1C,i,i,i,i,i
O=C(NCCCN1CCOCC1)C(=O)NCC1OCCN1S(=O)(=O)c1ccc(F)cc1 (stereo not drawn),i,i,i,i,i
Cc1cc(C(=O)N2CCCC(Nc3ccc(F)cc3)C2)n(C)n1 (stereo not drawn),i,i,i,i,i
Cc1ccccc1NC(=O)CSc1nc(O)cc(=O)n1C,i,i,98.8,nt,i
NS(=O)(=O)c1cnccc1Nc1cccc(F)c1,i,i,i,nt,i
COc1ccccc1NC(=O)CSCc1cc(=O)n2ccsc2n1,i,i,i,i,i
Nc1cc(=O)[nH]c(=O)n1CCCc1ccccc1,38.9,i,nt,i,i
Cc1oc(-c2cccs2)nc1CS(=O)CC(=O)NCCCN1CC(C)CC(C)C1 (stereo not drawn),i,i,99,i,i
Nc1cc(C(=O)c2ccccc2)ccc1[N+](=O)[O-],37,i,i,i,i
CC(C)(C)NC(=S)NC(=O)C12CC3CCC(CC(C3)C1)C2,i,i,i,i,i
O=C(c1cccs1)N1CCN(Cc2ccccc2[N+](=O)[O-])CC1,i,i,i,i,i
CCOC(=O)c1[nH]c2cc(OC)c(OC)cc2c1NC(=O)c1ccc2c(c1)OCO2,nt,i,i,i,i
C=CCNCCCCOc1ccc(OCC)cc1,45,nt,i,i,i
CC(C)(C)NC(=O)CCN(/N=C/c1ccccc1F)C1=NS(=O)(=O)c2ccccc21,i,i,i,i,i
Cc1nc(C)c(-c2csc(Nc3ccc(F)cc3)n2)s1,i,i,94.4,i,i
O=C(CC(c1ccccc1)C1CCCCC1=O)c1ccccc1 (stereo not drawn),32.3,i,nt,i,i
CCNC(=S)NNC(=O)c1nn(C)c(C)c1Cl,i,i,i,i,i
CCn1c(=S)[nH]c2scc(-c3cccs3)c2c1=O,i,i,nt,i,i
Cc1ccc2nc(SCC(=O)NCc3ccco3)c(C#N)cc2c1,i,i,i,i,i
COc1ccc(N2CCN(C(=O)CNC(=O)c3cccs3)CC2)cc1,i,i,95,i,i
Cc1onc(-c2c(F)cccc2Cl)c1C(=O)NCc1ccccn1,88,i,i,i,i
Cc1ccc(-n2nc(C)c(Sc3ccccc3[N+](=O)[O-])c2N)cc1,i,i,87.1,i,i
Cc1c(O)nc(SCC(=O)Nc2nccs2)n(-c2ccccc2F)c1=O,i,i,98.9,i,i
COC(=O)c1cccc(NC(=O)CN2CCN(c3ccc(OC)cc3)CC2)c1,i,i,88,i,i
CC(C)c1ccc(NC(=O)CSc2nc(=O)n(CCCN3CCOCC3)c3c2CCC3)cc1,i,i,98,i,i
SMILES,CAL PDZ FP-1,CAL PDZ FP-2,ALR inh,Dyrk1A ADPGlo,Rtt109 Vps75
CC(=O)Nc1ccc(S(=O)(=O)/N=C2/NC(=O)/C(=C\c3ccco3)S2)cc1,i,i,99,i,i
Cc1oc(C(=O)Nc2ccc(C(=O)O)cc2)cc1COc1ccccc1,nt,i,97,i,i
Cc1cccnc1NC(=O)CCNC(=O)c1ccc(Cl)cc1,i,i,i,nt,i
Oc1cccc(C=NCc2ccccc2)c1O,i,i,i,i,i
Cc1cc(=O)[nH]c(SCC(=O)Nc2ccc(F)cc2)c1C#N,i,i,91.3,i,i
C=CCn1c(SCC(=O)Nc2cccc3ccccc23)nc(O)c(CC)c1=O,i,i,98,i,i
Nc1ccc2nc(CCCCc3nc4ccccc4[nH]3)[nH]c2c1,i,i,99.6,i,i
Nc1cc(N)nc(SCC(=O)Nc2ccccc2)n1,i,i,i,i,i
Cc1cc(/C=C2\C(=N)N3N=C(CC(=O)N4CCOCC4)SC3=NC2=O)c(C)n1Cc1ccccc1,nt,nt,i,nt,nt
FC(F)(F)c1ccc2c(c1)NCC1CCCN21 (stereo not drawn),i,i,97.8,i,i
NNC(=O)c1cc(-c2ccccc2)sc1N,i,i,97,i,i
Cc1cc(Br)c(Oc2cc(NN3CCCCC3)c([N+](=O)[O-])cc2[N+](=O)[O-])c(Br)c1,i,i,nt,i,i
Cc1cc(NC(=S)Nc2ccc(C)c(Cl)c2)n[nH]1,i,i,97,nt,i
O=C(NCc1ccco1)c1ccc(Cl)c(S(=O)(=O)N2CCCC2)c1,i,i,i,nt,i
COCCNC(=O)c1ccc(N2CC3CC(C2)c2cccc(=O)n2C3)c(NC(=O)c2ccc(Br)o2)c1 (stereo not drawn),i,i,i,i,i
Cc1cccc(-n2cc(C(=O)O)c(=O)cc2C)c1,i,i,i,i,nt
Oc1cccc(O)c1O,nt,nt,83,nt,nt

# From PubChem
